Screening results deposited in PubChem BioAssay by Sanford-Burnham Center for Chemical Genomics.
DNMT1 block = inhibitors of human DNMT1; 0.83% of 360,000 active; P26358; DNMT1 molecular beacon, Hinp1I cleavage, fluorescence; inhibition (reported as % activation of signal), % at 10 µM; AID 588458; in the data active = inhibition above about 50%
Scp-1 inhibitor = blocks human Scp-1 phosphatase activity; 0.88% of 340,000 active; Recombinant Scp1, phosphopeptide, malachite green phosphate absorbance; Q9GZU7; inhibition, % at 20 µM;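 active = inhibition above about 50% at 20 µM, limit read from the data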;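 note: plate controls were DMSO wells with enzyme for no effect and wells lacking enzyme for full effect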
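Material: truncated SCP-1 phosphatase (76-261aa) / Buffer or medium: 50 mM Tris acetate pH 5.5, 0.005% Tween-20, 10 mM MgCl2 / Compound dosing: one concentration, 20 µM, with 1.0% DMSO / Incubation: 45 min room-temperature reaction, 5 min colour, 30 min stabiliser / Detection: colorimetric free-phosphate detection, absorbance 630 nm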
Rpn11 block = inhibitors of human proteasome Rpn11 | 0.59% of 360,000 active | inhibition, % at 20 µM | human 26S proteasome, Ub4-pepOG fluorescence polarization; 20S core pre-blocked with epoxomicin | O00487;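 active = inhibition at 20 µM, scaled to each plate's controls, above about 33%, limit read from the data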
Target sequence (O00487 whole entry, looked up): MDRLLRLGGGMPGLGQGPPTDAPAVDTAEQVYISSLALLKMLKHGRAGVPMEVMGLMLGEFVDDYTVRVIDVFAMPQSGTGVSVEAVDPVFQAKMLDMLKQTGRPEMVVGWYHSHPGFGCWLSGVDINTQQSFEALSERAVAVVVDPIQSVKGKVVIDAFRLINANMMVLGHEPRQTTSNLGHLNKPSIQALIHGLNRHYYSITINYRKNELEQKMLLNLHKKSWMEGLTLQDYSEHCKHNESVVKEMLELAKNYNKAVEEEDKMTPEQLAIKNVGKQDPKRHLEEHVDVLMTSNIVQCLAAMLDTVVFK
STEP block = blocks human striatal-enriched tyrosine phosphatase; P54829; recombinant STEP, OMFP fluorogenic substrate, fluorescence; inhibition, % at 20 µM; 0.25% of 360,000 active; AID 588621;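 active = inhibition at 20 µM, scaled per plate between control wells, above about 37%, limit read from the data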;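 note: 0% = DMSO with enzyme and substrate and 100% = substrate only without enzyme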
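Test system: STEP tyrosine phosphatase / Reagent: OMFP at 25 µM / Doses: 20 µM, 1% DMSO / Read-out: percent inhibition scaled to no-enzyme and uninhibited-enzyme controls, plate-pattern corrected / Detection: FITC-channel fluorescence of OMFP product / Medium: Bis-Tris buffer pH 6.0, 2.5 mM DTT, 0.005% Tween 20 / Schedule: 20 min at room temperature, dark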
SUMO1-SIM PPI = alters human SUMO1 binding to SIM partners. P63165. SUMO1 binding to a labelled peptide, TR-FRET, 1 h. inhibition, % at 20 µM. AID 602429. 0.33% of 360,000 active; in the data active = inhibition above about 37%
LMPTP block = LMPTP (human) inhibition; P24666; recombinant LMPTP-A, OMFP fluorogenic substrate, fluorescence intensity; inhibition, % at 20 µM; 0.22% of 360,000 active; AID 651560;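 active = compounds that cut the enzyme signal by at least half of the control window in the single-dose screen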;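 note: plate controls were DMSO wells with enzyme plus substrate for no effect and substrate without enzyme for full effect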
Target sequence (P24666 whole entry, looked up): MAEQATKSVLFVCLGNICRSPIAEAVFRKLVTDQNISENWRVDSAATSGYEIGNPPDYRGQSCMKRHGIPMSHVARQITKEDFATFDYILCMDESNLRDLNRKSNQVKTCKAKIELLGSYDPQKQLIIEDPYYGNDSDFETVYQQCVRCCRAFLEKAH
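Test system – LMPTP-A phosphatase enzyme · Quantity – 0.625 nM LMPTP-A final · Reagent – OMFP substrate, 400 µM final · Dosing – one test concentration per compound, 20 µM, with 3% DMSO overall · Timing – 50 min enzyme reaction at room temperature, protected from light · Detection – fluorescence intensity · Controls – substrate-only low control, DMSO enzyme-plus-substrate high control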
DNMT1 interf DR = beacon fluorescence artifact, dose response counter-screen; molecular beacon fluorescence, spectral interference counter-screen; shares compounds with DNMT1 block; IC50, µM; 200 tested, under 10 active; AID 602382; call rule not given here
DNMT1 inh conf = DNMT1 inhibition confirmation, single concentration; DNMT1 molecular beacon HinP1I cleavage, fluorescence; 8% of 2,300 active; inhibition, % at 10 µM; shares compounds with DNMT1 block; AID 602385;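 active = average inhibition of at least 30% in the single-concentration confirmation test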
Beacon interf = counter-screen for DNMT1 inhibitors: spectral interference; activation (fluorescence interference), % at 10 µM; AID 602387; DNMT1 molecular beacon spectral interference counterscreen, fluorescence 485/520; shares compounds with DNMT1 block; 1% of 2,300 active;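 active = activation of at least 30% at 10 µM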;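 note: DNMT1 catalytic domain with a HinP1I cleavage step and a FAM/dabcyl DNA beacon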
* = called active by the depositor; nt = no result shown. Only some compounds are listed: those with a hit (about 2.3% of all), similar ones and a draw of the others.

SMILES | DNMT1 block | Scp-1 inhibitor | Rpn11 block | STEP block | SUMO1-SIM PPI | LMPTP block | DNMT1 inh conf | Beacon interf | others
COC1=CC(=O)OC(c2ccc(C(F)(F)F)cc2)C1 (centres undefined) | nt | nt | nt | nt | 2 | -1 | nt | nt
C=CCn1c(CSc2ccccc2[N+](=O)[O-])n[nH]c1=S | 70* | 17 | -4 | 6 | 20 | 43 | 0 | -3
CC(C)(C)CN1CCNC[C@H]1Cc1ccc(O)cc1 | 76* | 0 | 2 | 2 | 11 | 0 | 3 | 4
CC(=O)Nc1ccc(N2C(=O)c3cccc4c(O)ccc(c34)C2=O)cc1 | 51* | 12 | -140 | -32 | -105 | -1 | 106* | 99*
Cc1nc(NC(=O)C2CC2)sc1C(=O)Nc1ccccc1 | -2 | -4 | -6 | 2 | -1 | 0 | nt | nt
Cc1c2cnn(CC(=O)N3CCOCC3)c(=O)c2c(C)n1Cc1ccccc1F | -2 | -7 | 6 | 0 | 2 | 0 | nt | nt
O=C(N/N=C/c1ccc([N+](=O)[O-])o1)c1cc(-c2ccc(-c3ccccc3)cc2)nc2ccccc12 | 79* | 33 | 5 | -1 | 2 | 2 | 0 | 2
CCCn1c(N)c(NCCN2CCOCC2)c(=O)n(CC(=O)NCc2ccccc2)c1=O | 86* | -8 | 4 | 0 | 2 | 0 | 9 | 7
O=C(Nc1ccccc1F)c1ccc(Br)o1 | 69* | 1 | 0 | -2 | 4 | 0 | 1 | -2
CN1CCc2c(sc(/N=C/c3c[nH]c4ccccc34)c2C#N)C1 | -24 | -7 | nt | -5 | -48 | 36 | nt | nt
Cn1nccc1C(=O)NC1CCN(Cc2ccccc2)CC1 | 1 | -2 | 5 | -1 | -4 | -1 | nt | nt
C=CCn1c(SCC(=O)Nc2ccc3c(c2)OCCO3)nc2cc(C(=O)O)ccc2c1=O | 3 | -6 | -2 | 1 | 1 | -1 | nt | nt
COc1cccc(S(=O)(=O)Nc2noc3ccccc23)c1 | 1 | -10 | 3 | -2 | 1 | 2 | nt | nt
O=C(N/N=C/c1ccc(F)cc1)c1cc(-c2ccco2)nc2ccccc12 | 105* | 81* | 27 | 16 | 12 | 61* | 48* | -1 | DNMT1 interf DR=>99
C#CCn1c(=NC(=O)c2ccc(Br)s2)sc2cccc(OC)c21 | 52* | -17 | 6 | 2 | -20 | 6 | 0 | -6
COc1cccc2cc(-c3cc(=O)oc4cc(C)c(OCC(C)=O)cc34)oc12 | 63* | 1 | 0 | -2 | 1 | 0 | 1 | -2
CCCCOCCCNC(=O)C[C@@H]1C[C@@]2(C(=O)OCC)CCC=C2N(Cc2cccc3ccccc23)C1=O | nt | nt | nt | nt | 3 | 2 | nt | nt
CN(Cc1ccc(Cl)cc1)C(=O)c1ccccc1SCC(=O)N1CCCC1 | 3 | -6 | -6 | 2 | -1 | 0 | nt | nt
Cc1n[nH]c(=O)nc1N/N=C/c1ccc(O)c([N+](=O)[O-])c1 | 73* | 7 | 4 | 2 | -19 | -10 | 0 | 1
CCCCCCCCC(=O)c1c(OC)oc(C=O)cc1=O | 98* | nt | nt | -4 | 8 | 7 | 38* | 3 | DNMT1 interf DR=>99
CCc1nc2ccc(C(=O)NCCCn3ccnc3)cn2c1N(C)CCCc1ccccc1 | -5 | nt | -2 | 3 | -5 | -2 | nt | nt
O=C(O)c1cccc2c1C(=O)c1ccccc1C2=O | 0 | 3 | 7 | -5 | -26 | -1 | nt | nt
Nc1nnnn1/N=C/c1cc(Cl)cc(Cl)c1OCc1ccc(Cl)cc1Cl | 59* | 4 | -3 | -1 | 1 | 1 | 2 | 2
